Test results published in ChEMBL document CHEMBL5247578, “Effective synthesis of benzimidazoles-imidazo[1,2-a]pyrazine conjugates: A comparative study of mono-and bis-benzimidazoles for antitumor activity” (Eur J Med Chem, 2019).

How the values were obtained:
T47D = assay: Antiproliferative activity against human T47D cells assessed as cell growth inhibition at 10 uM incubated for 48 hrs by sulforhodamine B assay relative to control; format: functional
Procedure, shortened: (§1)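 NCI-60 single-dose screen at 10^-5 M. Cells grown in RPMI 1640 with 5% FBS and 2 mM L-glutamine, plated at 5,000–40,000 cells/well, and preincubated 24 h. Drug (DMSO stock) added and incubated 48 h at 37 °C, 5% CO2. Adherent cells fixed with cold TCA, stained with 0.4% SRB in 1% acetic acid, dye solubilized in 10 mM trizma base, A515 read. Percent growth taken against time-zero and untreated control.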

SK-MEL-28 = assay: Antiproliferative activity against human SK-MEL-28 cells assessed as cell growth inhibition at 10 uM incubated for 48 hrs by sulforhodamine B assay relative to control; format: functional; procedure, shortened: as §1
NCI-H226 = assay: Antiproliferative activity against human NCI-H226 cells assessed as cell growth inhibition by measuring lethal concentration incubated for 48 hrs by sulforhodamine B assay; format: functional; conditions: read-out: LC50 (the source's name)
SK-OV-3 = assay: Antiproliferative activity against human SK-OV-3 cells assessed as cell growth inhibition at 10 uM incubated for 48 hrs by sulforhodamine B assay relative to control; format: functional; procedure, shortened: as §1
IGROV-1 = assay: Antiproliferative activity against human IGROV-1 cells assessed as cell growth inhibition at 10 uM incubated for 48 hrs by sulforhodamine B assay relative to control; format: functional; procedure, shortened: as §1
DU-145 = assay: Antiproliferative activity against human DU-145 cells assessed as cell growth inhibition at 10 uM incubated for 48 hrs by sulforhodamine B assay relative to control; format: functional
Procedure, shortened: (§2)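 NCI-60 one-dose prescreen at 10^-5 M. Cells grown in RPMI 1640 with 5% FBS and 2 mM glutamine, preincubated 24 h, then exposed 48 h at 37 °C. Adherent lines TCA-fixed, SRB-stained, A515 read. Growth percent relative to time-zero and control; negative values mean cell kill.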

RPMI-8226 = assay: Antiproliferative activity against human RPMI-8226 cells assessed as cell growth inhibition at 10 uM incubated for 48 hrs by sulforhodamine B assay relative to control; format: functional; procedure, shortened: as §1
OVCAR-3 = assay: Antiproliferative activity against human OVCAR-3 cells assessed as cell growth inhibition at 10 uM incubated for 48 hrs by sulforhodamine B assay relative to control; format: functional; procedure, shortened: as §1
SF-295 = assay: Antiproliferative activity against human SF-295 cells assessed as cell growth inhibition at 10 uM incubated for 48 hrs by sulforhodamine B assay relative to control; format: functional; procedure, shortened: as §1
UACC-257 = assay: Antiproliferative activity against human UACC-257 cells assessed as cell growth inhibition at 10 uM incubated for 48 hrs by sulforhodamine B assay relative to control; format: functional; procedure, shortened: as §1
SF-539 = assay: Antiproliferative activity against human SF-539 cells assessed as cell growth inhibition at 10 uM incubated for 48 hrs by sulforhodamine B assay relative to control; format: functional; procedure, shortened: as §1
NCI-H23 = assay: Antiproliferative activity against human NCI-H23 cells assessed as cell growth inhibition at 10 uM incubated for 48 hrs by sulforhodamine B assay relative to control; format: functional; procedure, shortened: as §1
A549 = assay: Antiproliferative activity against human A549 cells assessed as cell growth inhibition at 10 uM incubated for 48 hrs by sulforhodamine B assay relative to control; format: functional
Procedure, shortened: (§3)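 Single-dose NCI-60 prescreen at 10^-5 M. Cells in RPMI 1640 with 5% FBS and 2 mM L-glutamine, seeded 5,000–40,000 cells/well with 24 h preincubation, then drug exposure for 48 h at 37 °C under 5% CO2. Growth read by SRB staining of TCA-fixed cells at 515 nm against time-zero and untreated controls. Negative growth values denote cell kill.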

HT-29 = assay: Antiproliferative activity against human HT-29 cells assessed as cell growth inhibition at 10 uM incubated for 48 hrs by sulforhodamine B assay relative to control; format: functional; procedure, shortened: as §1
SK-MEL-5 = assay: Antiproliferative activity against human SK-MEL-5 cells assessed as cell growth inhibition at 10 uM incubated for 48 hrs by sulforhodamine B assay relative to control; format: functional; procedure, shortened: as §1
PC-3 = assay: Antiproliferative activity against human PC-3 cells assessed as cell growth inhibition at 10 uM incubated for 48 hrs by sulforhodamine B assay relative to control; format: functional; procedure, shortened: as §1
HCC 2998 = assay: Antiproliferative activity against human HCC 2998 cells assessed as cell growth inhibition at 10 uM incubated for 48 hrs by sulforhodamine B assay relative to control; format: functional; procedure, shortened: as §2
COLO 205 = assay: Antiproliferative activity against human COLO 205 cells assessed as cell growth inhibition at 10 uM incubated for 48 hrs by sulforhodamine B assay relative to control; format: functional; procedure, shortened: as §3
MDA-MB-435 = assay: Antiproliferative activity against human MDA-MB-435 cells assessed as cell growth inhibition at 10 uM incubated for 48 hrs by sulforhodamine B assay relative to control; format: functional; procedure, shortened: as §1
SF-268 = assay: Antiproliferative activity against human SF-268 cells assessed as cell growth inhibition at 10 uM incubated for 48 hrs by sulforhodamine B assay relative to control; format: functional; procedure, shortened: as §1
NCI-H322M = assay: Antiproliferative activity against human NCI-H322M cells assessed as cell growth inhibition at 10 uM incubated for 48 hrs by sulforhodamine B assay relative to control; format: functional; procedure, shortened: as §1
M14 = assay: Antiproliferative activity against human M14 cells assessed as cell growth inhibition at 10 uM incubated for 48 hrs by sulforhodamine B assay relative to control; format: functional; procedure, shortened: as §1
TK-10 = assay: Antiproliferative activity against human TK-10 cells assessed as cell growth inhibition at 10 uM incubated for 48 hrs by sulforhodamine B assay relative to control; format: functional; procedure, shortened: as §1
K562 = assay: Antiproliferative activity against human K562 cells assessed as cell growth inhibition at 10 uM incubated for 48 hrs by sulforhodamine B assay relative to control; format: functional; procedure, shortened: as §1
NCI-H460 = assay: Antiproliferative activity against human NCI-H460 cells assessed as cell growth inhibition at 10 uM incubated for 48 hrs by sulforhodamine B assay relative to control; format: functional; procedure, shortened: as §1
OVCAR-4 = assay: Antiproliferative activity against human OVCAR-4 cells assessed as cell growth inhibition at 10 uM incubated for 48 hrs by sulforhodamine B assay relative to control; format: functional; procedure, shortened: as §1
BT-549 = assay: Antiproliferative activity against human BT-549 cells assessed as cell growth inhibition at 10 uM incubated for 48 hrs by sulforhodamine B assay relative to control; format: functional; procedure, shortened: as §3
HEK293 = assay: Cytotoxicity against human HEK293 cells assessed as reduction in cell viability at 0.00000001 M incubated for 48 hrs by MTT colorimetric assay relative to control; format: toxicity, cell-based; conditions: hek293, 48 h, 0.01 µM, dose 10 nM
MCF7 = assay: Antiproliferative activity against human MCF7 cells assessed as cell growth inhibition at 10 uM incubated for 48 hrs by sulforhodamine B assay relative to control; format: functional; procedure, shortened: as §1
Malme-3M = assay: Antiproliferative activity against human Malme-3M cells assessed as cell growth inhibition at 10 uM incubated for 48 hrs by sulforhodamine B assay relative to control; format: functional; procedure, shortened: as §1
HOP-62 = assay: Antiproliferative activity against human HOP-62 cells assessed as cell growth inhibition at 10 uM incubated for 48 hrs by sulforhodamine B assay relative to control; format: functional; procedure, shortened: as §2
CAKI-1 = assay: Antiproliferative activity against human CAKI-1 cells assessed as cell growth inhibition at 10 uM incubated for 48 hrs by sulforhodamine B assay relative to control; format: functional; procedure, shortened: as §3

SMILES | inhibition at 10 µM (T47D) [%] | inhibition at 10 µM (IGROV-1) [%] | inhibition at 10 µM (DU-145) [%] | inhibition at 10 µM (RPMI-8226) [%] | inhibition at 10 µM (OVCAR-3) [%] | inhibition at 10 µM (SF-295) [%] | inhibition at 10 µM (UACC-257) [%] | inhibition at 10 µM (SF-539) [%] | inhibition at 10 µM (NCI-H23) [%] | inhibition at 10 µM (A549) [%] | inhibition at 10 µM (HT-29) [%] | inhibition at 10 µM (SK-MEL-5) [%] | inhibition at 10 µM (PC-3) [%] | inhibition at 10 µM (HCC 2998) [%] | inhibition at 10 µM (COLO 205) [%] | inhibition at 10 µM (MDA-MB-435) [%] | inhibition at 10 µM (SF-268) [%] | inhibition at 10 µM (M14) [%] | inhibition at 10 µM (NCI-H460) [%] | inhibition at 10 µM (BT-549) [%] | other results
COc1ccc(-c2cn3ccnc3c(-c3ccc4ncn(C5CCCCC5)c4c3)n2)cc1 | -8.6 | 53.4 | 81.8 | 95.6 | -26.5 | 92.5 | 26.3 | -43.4 | 62.1 | 68.6 | 92.5 | 92.3 | 95.2 | 62.6 | -8.01 | -18.6 | 49.9 | 89.2 | 91.1 | 68.9 | inhibition at 10 µM (SK-MEL-28): 47.7%; CC50 (NCI-H226): > 100 µM; inhibition at 10 µM (SK-OV-3): 74.3%; inhibition at 10 µM (NCI-H322M): 31.5%; inhibition at 10 µM (TK-10): 18.5%; inhibition at 10 µM (K562): 92%; inhibition at 10 µM (OVCAR-4): 46.4%; Activity (HEK293): 13.96%; inhibition at 10 µM (MCF7): 80.2%
c1cn2cc(-c3ccc4c(c3)ncn4C3CCCCC3)nc(-c3ccc4ncn(C5CCCCC5)c4c3)c2n1 | 44.7 | 8.51 | 8.72 | 70.8 | 3.05 | 50.6 | 14.9 | 35.7 | 20.5 | 25.3 | 58.2 | 36.8 | 45 | 15.5 | 6.71 | 7.38 | 18.4 | 6.98 | 11.9 | 27.7 | inhibition at 10 µM (Malme-3M): 5.14%; inhibition at 10 µM (HOP-62): 16.8%; inhibition at 10 µM (K562): 38.5%; inhibition at 10 µM (CAKI-1): 15.9%; inhibition at 10 µM (MCF7): 19.1%
c1cn2cc(-c3ccc4ncn(C5CCCCC5)c4c3)nc(-c3ccc4ncn(C5CCCCC5)c4c3)c2n1 | 54.9 | 60.8 | 46.3 | 89.1 | 40.4 | 44 | 35.5 | 16.7 | 28.2 | 57.6 | 71.9 | 55.7 | 64.2 | 17.7 | 22.4 | 60.2 | 41.7 | 40.6 | 53 | 38.3 | inhibition at 10 µM (SK-MEL-28): 24.4%; inhibition at 10 µM (Malme-3M): 7.04%; inhibition at 10 µM (SK-OV-3): 14.8%; inhibition at 10 µM (HOP-62): 42.6%; inhibition at 10 µM (NCI-H322M): 39.1%; inhibition at 10 µM (TK-10): 14.4%; inhibition at 10 µM (K562): 69.8%; inhibition at 10 µM (OVCAR-4): 22.8%; inhibition at 10 µM (CAKI-1): 54.6%; inhibition at 10 µM (MCF7): 45%
c1ccc(Cn2cnc3ccc(-c4nc(-c5ccc6c(c5)ncn6C5CCCCC5)cn5ccnc45)cc32)cc1 | -2.12 | 94.2 | -28.2 | -41.2 | -35.7 | -81.3 | -32.7 | -77.6 | -22.8 | -5.05 | -48.7 | -84 | -39.5 | -88 | -29.9 | -6.16 | -0.11 | -4.44 | -20.3 | -44.7 | inhibition at 10 µM (SK-MEL-28): 99.6%; CC50 (NCI-H226): > 100 µM; inhibition at 10 µM (Malme-3M): -15.4%; inhibition at 10 µM (SK-OV-3): -22.2%; inhibition at 10 µM (HOP-62): -9.39%; inhibition at 10 µM (NCI-H322M): 84%; inhibition at 10 µM (TK-10): 94.8%; inhibition at 10 µM (OVCAR-4): 83.2%; Activity (HEK293): 12.08%; inhibition at 10 µM (CAKI-1): 56.7%; inhibition at 10 µM (MCF7): 98%
